These results are taken from ChEMBL document CHEMBL1138800, “Synthesis and biological evaluation of novel N6-[4-(substituted)sulfonamidophenylcarbamoyl]adenosine-5'-uronamides as A3 adenosine receptor agonists” (J Med Chem, 2004).

Experiment [1] has as its target T1, Adenosine receptor A3 (Homo sapiens, UniProt P0DMS8).
T1 sequence (P0DMS8 whole entry): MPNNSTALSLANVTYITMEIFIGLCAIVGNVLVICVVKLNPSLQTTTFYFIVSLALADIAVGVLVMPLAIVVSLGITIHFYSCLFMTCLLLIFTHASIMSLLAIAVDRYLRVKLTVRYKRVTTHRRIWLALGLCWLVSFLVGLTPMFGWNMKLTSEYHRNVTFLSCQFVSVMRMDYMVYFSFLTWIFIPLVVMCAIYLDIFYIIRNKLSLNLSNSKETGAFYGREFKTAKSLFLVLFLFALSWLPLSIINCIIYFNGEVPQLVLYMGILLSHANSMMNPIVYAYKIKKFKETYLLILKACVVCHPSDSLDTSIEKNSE
The experiment is described as follows: Inhibition of (10 uM) forskolin-mediated cAMP production in CHO cells expressing human Adenosine A3 receptor. Format: functional, cell-based. (cAMP levels reflect the balance of adenylyl cyclase and phosphodiesterase activity.)

The target in experiment [2] is T2, Adenosine receptor A2a (Homo sapiens, UniProt P29274). The experiment is described as follows: Displacement of [3H]CGS-21680 binding to Adenosine A2 receptor expressed in CHO cells. In kind it is cell-based.
T2 sequence (P29274 whole entry): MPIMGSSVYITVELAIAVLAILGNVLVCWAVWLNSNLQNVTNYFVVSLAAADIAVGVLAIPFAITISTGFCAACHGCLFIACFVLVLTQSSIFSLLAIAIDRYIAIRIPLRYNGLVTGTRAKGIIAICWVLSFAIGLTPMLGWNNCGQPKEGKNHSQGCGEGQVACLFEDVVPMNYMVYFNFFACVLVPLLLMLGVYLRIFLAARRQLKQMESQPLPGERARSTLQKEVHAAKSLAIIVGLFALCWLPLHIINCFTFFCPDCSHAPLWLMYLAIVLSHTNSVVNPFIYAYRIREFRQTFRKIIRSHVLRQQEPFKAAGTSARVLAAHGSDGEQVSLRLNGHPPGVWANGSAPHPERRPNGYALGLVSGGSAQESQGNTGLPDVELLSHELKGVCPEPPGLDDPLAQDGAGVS
Another experiment deals with T3, Adenosine receptor A1 (Homo sapiens, UniProt P30542).
T3 sequence (P30542 whole entry): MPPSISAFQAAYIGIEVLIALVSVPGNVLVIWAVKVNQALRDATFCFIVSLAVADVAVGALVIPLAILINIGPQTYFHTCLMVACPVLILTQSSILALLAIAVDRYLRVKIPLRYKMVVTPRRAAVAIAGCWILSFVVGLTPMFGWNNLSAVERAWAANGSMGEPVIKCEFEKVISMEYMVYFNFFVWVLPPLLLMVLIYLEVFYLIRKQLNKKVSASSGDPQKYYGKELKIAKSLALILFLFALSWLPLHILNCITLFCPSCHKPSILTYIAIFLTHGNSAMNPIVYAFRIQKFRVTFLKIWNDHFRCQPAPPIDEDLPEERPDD
The experiment is described as follows: Displacement of [3H]CHA binding to Adenosine A1 receptor expressed in CHO cells. In kind it is cell-based. The essentials:
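Human A1-transfected CHO membranes (adenosine deaminase-treated), 50 µg protein, incubated 120 min at 25 °C in 50 mM Tris HCl pH 7.4 with 1 nM [3H]-CHA and 6-8 agonist concentrations; nonspecific binding with 10 µM CHA. Filtration through GF/B filters, scintillation counting; Ki from IC50 via Cheng-Prusoff; geometric mean with confidence limits.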

Experiment [3] addresses Adenosine receptors; A1 & A3 (Homo sapiens) (UniProt P30542+P0DMS8). The experiment is described as follows: Ratio of binding affinity for Adenosine A1 and Adenosine A3 receptors. Format: protein assay.
For experiment [4], the target named is Adenosine receptors; A2a & A3 (Homo sapiens) (UniProt P0DMS8+P29274). Description: Ratio of binding affinity for Adenosine A2A and Adenosine A3 receptors. In kind it is protein assay. The essentials:
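Ki ratio of two competition binding assays on adenosine deaminase-treated membranes of CHO cells expressing human receptors (50 µg protein). […] A3: 1 nM [125I]-AB-MECA, 120 min, 4 °C, duplicates. Filtration read-out; Ki by Cheng-Prusoff.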

The target of experiment [5] is T1, Adenosine receptor A3. The experiment is described as follows: Displacement of [125I]AB-MECA binding to Adenosine A3 receptor expressed in CHO cells. In kind it is cell-based. Background: Displacement assays read how much labelled ligand stays bound in the presence of the test substance.
The target in experiment [6] is T2, Adenosine receptor A2a. The experiment is described as follows: Inhibition of [3H]CGS-21680 binding to Adenosine A2A receptor expressed in CHO cells. In kind it is cell-based. On the set-up: concentration or dose not given beside the values. The conditions noted are these: concentration not given here.

Adenosine receptors; A2a & A3 (Homo sapiens), sequence (P29274 whole entry, looked up, one chain of several): as the sequence (P29274 whole entry) above

In general, IC50 refers to the midpoint of a concentration-inhibition curve. What is called Ki is a measure of affinity in units of concentration, obtained from inhibition or displacement. `CCNC(=O)[C@H]1O[C@@H](n2cnc3c(NC(=O)Nc4ccc(S(N)(=O)=O)cc4)ncnc32)C(O)C1O` (single isomer, unassigned): the concentration for half-maximal inhibition (IC50) against Adenosine receptor A3 [1] came out at 81 nM. Also, the figures for the inhibition constant Ki at Adenosine receptor A2a [2], on Adenosine receptor A1 and on Adenosine receptor A3 [5] were 95.2 nM, 30.1 nM and 14.8 nM, respectively. Also, the Ratio turned out to be 2.03 in experiment [3] and 6.43 in experiment [4].

Broadly, the inhibition is the share of the control response that was lost under treatment. Take `CCNC(=O)[C@H]1OC(n2cnc3c(NC(=O)Nc4ccc(S(=O)(=O)NC5CCCC5)cc4)ncnc32)C(O)C1O` (single isomer, unassigned): the Ki on Adenosine receptor A2a [2] was over 1000 nM; on Adenosine receptor A1 it was 415 nM; on Adenosine receptor A3 [5], 24 nM. At Adenosine receptor A2a [6], this molecule returned an inhibition of 19%. Besides, in experiment [3], the Ratio turned out to be 17.3.

For the molecule `CCCCCNS(=O)(=O)c1ccc(NC(=O)Nc2ncnc3c2ncn3C2O[C@H](C(=O)NCC)C(O)C2O)cc1` (single isomer, unassigned), the values for the Ki on Adenosine receptor A2a [2], on Adenosine receptor A1 and on Adenosine receptor A3 [5] were over 1000 nM, 445 nM and 80 nM, respectively. The molecule further showed an inhibition at Adenosine receptor A2a [6] of 32%. In experiment [3], the Ratio amounted to 5.56.

As to `CCNC(=O)[C@H]1OC(n2cnc3c(NC(=O)Nc4ccc(S(=O)(=O)NC5CCCCC5)cc4)ncnc32)C(O)C1O` (single isomer, unassigned), the figures for the Ki at Adenosine receptor A2a [2] and at Adenosine receptor A1 were over 1000 nM and 350 nM, respectively. On Adenosine receptor A2a [6], the inhibition was found to be 25%.

`CCNC(=O)[C@H]1OC(n2cnc3c(NC(=O)Nc4ccc(S(=O)(=O)NC(C)(C)C)cc4)ncnc32)C(O)C1O` (single isomer, unassigned): the Ki at Adenosine receptor A2a [2] was over 1000 nM; on Adenosine receptor A1, 250 nM; on Adenosine receptor A3 [5] it was 20 nM. Further, the inhibition on Adenosine receptor A2a [6] is 32%. In experiment [3], the Ratio turned out to be 12.5.

In the case of `CCNC(=O)[C@H]1OC(n2cnc3c(NC(=O)Nc4ccc(S(=O)(=O)N5CCCCC5)cc4)ncnc32)C(O)C1O` (single isomer, unassigned), the Ki at Adenosine receptor A2a [2] is over 1000 nM. In addition, the inhibition on Adenosine receptor A2a [6] was found to be 15%.

In the case of `CCNC(=O)[C@H]1OC(n2cnc3c(NC(=O)Nc4ccc(S(=O)(=O)NC56CC7CC(CC(C7)C5)C6)cc4)ncnc32)C(O)C1O` (single isomer, unassigned), the Ki at Adenosine receptor A2a [2] is over 1000 nM; on Adenosine receptor A1 it was 240 nM; on Adenosine receptor A3 [5], 35 nM. This molecule also showed an inhibition on Adenosine receptor A2a [6] of 31%. Further, in experiment [3], the Ratio is 7.5.

Turning to `CCNC(=O)[C@H]1OC(n2cnc3c(NC(=O)Nc4ccc(S(=O)(=O)N(CCCl)CCCl)cc4)ncnc32)C(O)C1O` (single isomer, unassigned), the Ki at Adenosine receptor A2a [2] was over 1000 nM; at Adenosine receptor A1 it was 730 nM; at Adenosine receptor A3 [5], 23 nM. The same molecule displayed an inhibition at Adenosine receptor A2a [6] of 27%. Also, in experiment [3], the Ratio came out at 31.7.

With `CCNC(=O)[C@H]1OC(n2cnc3c(NC(=O)Nc4ccc(S(=O)(=O)NCC)cc4)ncnc32)C(O)C1O` (single isomer, unassigned), the figures for the Ki on Adenosine receptor A2a [2], at Adenosine receptor A1 and at Adenosine receptor A3 [5] were over 1000 nM, 250 nM and 23 nM, respectively. For the same molecule, at Adenosine receptor A2a [6], the inhibition is 34%. For the same molecule, the Ratio in experiment [3] was 10.9.

With `CCNC(=O)[C@H]1OC(n2cnc3c(NC(=O)Nc4ccc(S(=O)(=O)N(C)C)cc4)ncnc32)C(O)C1O` (single isomer, unassigned), the inhibition constant Ki at Adenosine receptor A2a [2] was over 1000 nM; on Adenosine receptor A1, 280 nM. Besides, at Adenosine receptor A2a [6], the inhibition worked out at 21%.

For `CCNC(=O)[C@H]1OC(n2cnc3c(NC(=O)Nc4ccc(S(=O)(=O)N5CC=CC5)cc4)ncnc32)C(O)C1O` (single isomer, unassigned), the Ki on Adenosine receptor A2a [2] was over 1000 nM; on Adenosine receptor A1, 250 nM; at Adenosine receptor A3 [5] it was 19 nM. Besides, the inhibition on Adenosine receptor A2a [6] turned out to be 17%. The Ratio in experiment [3] came to 13.2.

For `CCNC(=O)[C@H]1OC(n2cnc3c(NC(=O)Nc4ccc(S(=O)(=O)N5CCCC5)cc4)ncnc32)C(O)C1O` (single isomer, unassigned), the figures for the Ki at Adenosine receptor A2a [2] and on Adenosine receptor A3 [5] were over 1000 nM and 22 nM, respectively. Besides, the inhibition at Adenosine receptor A2a [6] is 23%.

As to `CCCN(CCC)S(=O)(=O)c1ccc(NC(=O)Nc2ncnc3c2ncn3C2O[C@H](C(=O)NCC)C(O)C2O)cc1` (single isomer, unassigned), the values for the inhibition constant (Ki) on Adenosine receptor A2a [2], at Adenosine receptor A1 and at Adenosine receptor A3 [5] were over 1000 nM, 350 nM and 14 nM, respectively. On Adenosine receptor A2a [6], this molecule registered an inhibition of 15%. The Ratio in experiment [3] stood at 25.

For the molecule `CCNC(=O)[C@H]1OC(n2cnc3c(NC(=O)Nc4ccc(S(=O)(=O)N5CCOCC5)cc4)ncnc32)C(O)C1O` (single isomer, unassigned), the Ki on Adenosine receptor A2a [2] is over 1000 nM; at Adenosine receptor A1, 725 nM; at Adenosine receptor A3 [5] it was 20 nM. For the same molecule, on Adenosine receptor A2a [6], the inhibition was 20%. The Ratio in experiment [3] was determined as 36.2.

Take `CCNC(=O)[C@H]1OC(n2cnc3c(NC(=O)Nc4ccc(S(=O)(=O)Nc5ccc(OC)cc5)cc4)ncnc32)C(O)C1O` (single isomer, unassigned): the Ki at Adenosine receptor A2a [2] is over 1000 nM; at Adenosine receptor A1 it was 280 nM. Also, on Adenosine receptor A2a [6], the inhibition was 34%.

On Adenosine receptor A2a [2], `CCNC(=O)[C@H]1OC(n2cnc3c(NC(=O)Nc4ccc(S(=O)(=O)N(CC)CC)cc4)ncnc32)C(O)C1O` (single isomer, unassigned) came in with a Ki of over 1000 nM. This molecule also displayed an inhibition at Adenosine receptor A2a [6] of 28%.

In the case of `CCNC(=O)[C@H]1OC(n2cnc3c(NC(=O)Nc4ccc(S(=O)(=O)NCc5ccccc5)cc4)ncnc32)C(O)C1O` (single isomer, unassigned), the inhibition constant Ki is over 1000 nM at Adenosine receptor A2a [2] and 300 nM on Adenosine receptor A1. On Adenosine receptor A2a [6], this molecule showed an inhibition of 30%.

`C=CCN(C)S(=O)(=O)c1ccc(NC(=O)Nc2ncnc3c2ncn3C2O[C@H](C(=O)NCC)C(O)C2O)cc1` (single isomer, unassigned) displayed an IC50 against Adenosine receptor A3 [1] of 42 nM. Moreover, the figures for the inhibition constant (Ki) on Adenosine receptor A2a [2] and at Adenosine receptor A3 [5] were over 1000 nM and 10 nM, respectively. Further, at Adenosine receptor A2a [6], the inhibition was 10%.

With `CCCNS(=O)(=O)c1ccc(NC(=O)Nc2ncnc3c2ncn3C2O[C@H](C(=O)NCC)C(O)C2O)cc1` (single isomer, unassigned), the Ki is over 1000 nM at Adenosine receptor A2a [2], 290 nM at Adenosine receptor A1 and 25 nM on Adenosine receptor A3 [5]. The inhibition on Adenosine receptor A2a [6] worked out at 31%. In addition, in experiment [3], the Ratio was determined as 11.6.

Consider `C=CCN(CC=C)S(=O)(=O)c1ccc(NC(=O)Nc2ncnc3c2ncn3C2O[C@H](C(=O)NCC)C(O)C2O)cc1` (single isomer, unassigned), for which, at Adenosine receptor A3 [1], half-maximal inhibition (IC50) required 65 nM. In addition, the Ki was over 1000 nM on Adenosine receptor A2a [2], 380 nM on Adenosine receptor A1 and 10 nM on Adenosine receptor A3 [5]. This molecule showed an inhibition on Adenosine receptor A2a [6] of 15%. Also, the Ratio in experiment [3] turned out to be 38.

Consider `CCNC(=O)[C@H]1OC(n2cnc3c(NC(=O)Nc4ccc(S(=O)(=O)N(C)C(C)C)cc4)ncnc32)C(O)C1O` (single isomer, unassigned), for which, on Adenosine receptor A2a [6], the inhibition was determined as 13%.
